Columns and labels:
[1] = Metabolic stability in human liver microsomes assessed as compound remaining at 5 uM in presence of UDPGA by RP-HPLC; assay type: ADME, Microsome; settings: read-out: Stability
Method in brief: (§1)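 Test drug at 5 µM incubated with liver microsomes (0.5 mg/ml) plus cofactor (1 mM NADPH or 5 mM UDPGA) at 37 °C for 30 min. Residual drug measured by RP-HPLC. Values are the mean percent remaining of duplicates.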

[2] = system: Human immunodeficiency virus 1; assay: Antiviral activity against HIV1 3B in presence of 50% human serum; assay type: functional, organism-based; settings: Human immunodeficiency virus 1, 3B
[3] = Metabolic stability in human liver microsomes assessed as compound remaining at 5 uM in presence of NADPH by RP-HPLC; assay type: ADME, Microsome; settings: read-out: Stability; method in brief: as §1
[4] = system: Human immunodeficiency virus 1; assay: Antiviral activity against HIV1 3B; assay type: functional, organism-based; settings: Human immunodeficiency virus 1, 3B
Protease = Protease (Human immunodeficiency virus 1, UniProt Q9YQ12); assay: Inhibition of HIV1 protease
[5] = system: Human immunodeficiency virus 1; assay: Antiviral activity against HIV1 mutant strain 6; assay type: functional, organism-based
[6] = system: Human immunodeficiency virus 1; assay: Antiviral activity against HIV1 mutant strain 3; assay type: functional, organism-based
[7] = system: Human immunodeficiency virus 1; assay: Antiviral activity against HIV1 mutant strain 5; assay type: functional, organism-based
[8] = system: Human immunodeficiency virus 1; assay: Antiviral activity against HIV1 mutant strain 2; assay type: functional, organism-based
Method in brief: (§2)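 PhenoSense phenotypic assay. Strain 2 protease carries L10I, G16A, K45V, F53L, I54V, K55N, D60E, L63P, A71V, I72K, V77I, V82F, I84V, L90M, I93L. EC50 in µM. Fold change is versus the wild-type EC50.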

[9] = system: Human immunodeficiency virus 1; assay: Antiviral activity against HIV1 mutant strain 1; assay type: functional, organism-based
Method in brief: (§3)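 PhenoSense phenotypic susceptibility assay on multi-drug-resistant clinical HIV-1 protease variant strains, run in parallel with a wild-type reference. EC50 read in µM. Fold change is mutant EC50 divided by wild-type EC50.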

[10] = system: Human immunodeficiency virus 1; assay: Antiviral activity against HIV1 mutant strain 4; assay type: functional, organism-based
[11] = system: Human immunodeficiency virus 1; assay: Antiviral activity against wild type HIV1; assay type: functional, organism-based
[12] = system: Human immunodeficiency virus 1; assay: Antiviral activity against HIV1 mutant strain 7; assay type: functional, organism-based
Method in brief: (§4)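 PhenoSense phenotypic assay. Strain 7 protease mutations include T4A, L10I, K20R, L23I, L33F, E35D, M36I, K43T, M46L. EC50 in µM. Fold change is versus the wild-type EC50.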

[13] = system: Human immunodeficiency virus 1; assay: Ratio of EC50 for HIV1 mutant strain 6 to EC50 for wild type HIV1; assay type: functional
[14] = system: Human immunodeficiency virus 1; assay: Ratio of EC50 for HIV1 mutant strain 2 to EC50 for wild type HIV1; assay type: functional; method in brief: as §2
[15] = system: Human immunodeficiency virus 1; assay: Ratio of EC50 for HIV1 mutant strain 1 to EC50 for wild type HIV1; assay type: functional; method in brief: as §3
[16] = system: Human immunodeficiency virus 1; assay: Ratio of EC50 for HIV1 mutant strain 3 to EC50 for wild type HIV1; assay type: functional
[17] = system: Human immunodeficiency virus 1; assay: Ratio of EC50 for HIV1 mutant strain 5 to EC50 for wild type HIV1; assay type: functional
[18] = system: Human immunodeficiency virus 1; assay: Ratio of EC50 for HIV1 mutant strain 7 to EC50 for wild type HIV1; assay type: functional; method in brief: as §4
[19] = system: Human immunodeficiency virus 1; assay: Ratio of EC50 for HIV1 mutant strain 4 to EC50 for wild type HIV1; assay type: functional
[20] = Cmax in Beagle dog at 15 mg/kg, po; assay type: ADME, organism-based, Canis lupus familiaris; set-up: dose 15 mg/kg, route oral; settings: in vivo
[21] = Plasma clearance in Beagle dog at 15 mg/kg, iv; assay type: ADME, organism-based, Canis lupus familiaris; set-up: dose 15 mg/kg, route intravenous
[22] = Tmax in Beagle dog at 15 mg/kg, po; assay type: ADME, organism-based, Canis lupus familiaris; set-up: dose 15 mg/kg, route oral; settings: in vivo
Liver [23] = assay: Metabolic stability in dog liver microsomes assessed as compound remaining in presence of NADPH by RP-HPLC; assay type: ADME, Canis lupus familiaris, Microsome; method in brief: as §1
[24] = Volume of distribution at steady state in Beagle dog at 15 mg/kg, iv; assay type: ADME, organism-based, Canis lupus familiaris; set-up: dose 15 mg/kg, route intravenous; settings: in vivo, read-out: Vdss
Liver [25] = assay: Metabolic stability in dog liver microsomes assessed as compound remaining in presence of UDPGA by RP-HPLC; assay type: ADME, Canis lupus familiaris, Microsome; method in brief: as §1
[26] = AUC in Beagle dog at 15 mg/kg, po; assay type: ADME, organism-based, Canis lupus familiaris; set-up: dose 15 mg/kg, route oral; settings: plasma
[27] = Oral bioavailability in Beagle dog at 15 mg/kg; assay type: ADME, organism-based, Canis lupus familiaris; settings: in vivo
[28] = Plasma concentration in Beagle dog at 15 mg/kg, po after 12 hrs; assay type: ADME, organism-based, Canis lupus familiaris; set-up: dose 15 mg/kg, route oral
[29] = Metabolic stability in human liver microsomes assessed as compound remaining at 5 uM by RP-HPLC; assay type: ADME, Microsome; settings: read-out: Stability; method in brief: as §1
[30] = Metabolic stability in dog liver microsomes assessed as compound remaining at 5 uM by RP-HPLC; assay type: ADME, Canis lupus familiaris, Microsome; settings: read-out: Stability; method in brief: as §1
[31] = Metabolic stability in dog liver microsomes assessed as compound remaining at 5 uM in presence of 0.5 uM ritonavir by RP-HPLC; assay type: ADME, Canis lupus familiaris, Microsome; settings: with ritonavir 0.5 uM, read-out: Stability
[32] = Metabolic stability in human liver microsomes assessed as compound remaining at 5 uM in presence of 2.5 uM ritonavir by RP-HPLC; assay type: ADME, Microsome; settings: with ritonavir 2.5 uM, read-out: Stability
[33] = Metabolic stability in rat liver microsomes assessed as compound remaining at 5 uM in presence of 0.5 uM ritonavir by RP-HPLC; assay type: ADME, Microsome; settings: with ritonavir 0.5 uM, read-out: Stability
[34] = Metabolic stability in dog liver microsomes assessed as compound remaining at 5 uM in presence of 2.5 uM ritonavir by RP-HPLC; assay type: ADME, Canis lupus familiaris, Microsome; settings: with ritonavir 2.5 uM, read-out: Stability
[35] = Metabolic stability in human liver microsomes assessed as compound remaining at 5 uM in presence of 0.5 uM ritonavir by RP-HPLC; assay type: ADME, Microsome; settings: with ritonavir 0.5 uM, read-out: Stability
[36] = Metabolic stability in rat liver microsomes assessed as compound remaining at 5 uM in presence of 2.5 uM ritonavir by RP-HPLC; assay type: ADME, Microsome; settings: with ritonavir 2.5 uM, read-out: Stability
[37] = Metabolic stability in rat liver microsomes assessed as compound remaining at 5 uM by RP-HPLC; assay type: ADME, Microsome; settings: read-out: Stability; method in brief: as §1

Chain of Protease (Q9YQ12 whole entry): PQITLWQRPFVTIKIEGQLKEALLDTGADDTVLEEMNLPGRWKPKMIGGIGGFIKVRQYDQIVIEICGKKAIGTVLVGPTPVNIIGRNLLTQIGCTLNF

| SMILES | remaining at 5 µM [1] [%] | EC50 [2] [nM] | remaining at 5 µM [3] [%] | EC50 [4] [nM] | Ki (Protease) [nM] | EC50 [5] [nM] | EC50 [6] [nM] | EC50 [7] [nM] | EC50 [8] [nM] | EC50 [9] [nM] | EC50 [10] [nM] | EC50 [11] [nM] | EC50 [12] [nM] | further results |
| --- | --- | --- | --- | --- | --- | --- | --- | --- | --- | --- | --- | --- | --- | --- |
| Cc1ccccc1CNC(=O)[C@H]1N(C(=O)[C@@H](O)[C@H](Cc2ccccc2)NC(=O)c2cccc(N)c2Cl)CSC1(C)C | > 95 | 165 | 46 | 77 | 0.353 |  |  |  |  |  |  |  |  |  |
| COc1ccc(C[C@H](NC(=O)c2cccc(N)c2Cl)[C@H](O)C(=O)N2CCC(C)(C)[C@H]2C(=O)NCc2c(C)cccc2C)cc1 | > 95 | 80 | 63 | 40 | 0.804 |  |  |  |  |  |  |  |  |  |
| COc1ccc(C[C@H](NC(=O)c2cccc(N)c2Cl)[C@H](O)C(=O)N2CSC(C)(C)[C@H]2C(=O)NCc2c(C)cccc2C)cc1 | > 95 | 14 | 58 | 24 | 0.138 |  |  |  |  |  |  |  |  |  |
| CCOc1ccc(C[C@H](NC(=O)c2cccc(N)c2Cl)[C@H](O)C(=O)N2CCC(C)(C)[C@H]2C(=O)NCc2c(C)cccc2C)cc1 | > 95 | 270 | 53 | 63 | 0.861 |  |  |  |  |  |  |  |  |  |
| CC(C)(C)NC(=O)[C@@H]1CN(Cc2cccnc2)CCN1C[C@@H](O)C[C@@H](Cc1ccccc1)C(=O)N[C@H]1c2ccccc2C[C@H]1O |  | 87 |  | 23 |  | 819 | 753 | > 1500 | 464 | 401 | 113 | 7.6 | 145 |  |
| Cc1c(O)cccc1C(=O)N[C@@H](CSc1ccccc1)[C@H](O)CN1C[C@H]2CCCC[C@H]2C[C@H]1C(=O)NC(C)(C)C |  | 293 |  | 19 | 0.931 | > 1500 | 413 | 776 | 346 | 452 | > 1500 | 5.4 | 515 | Ratio EC50 [13]: >273; Ratio EC50 [14]: 64; Ratio EC50 [15]: 82; Ratio EC50 [16]: 75; Ratio EC50 [17]: 141; Ratio EC50 [18]: 94; Ratio EC50 [19]: >273 |
| COC(=O)N[C@H](C(=O)N[C@@H](Cc1ccccc1)[C@@H](O)CN(Cc1ccc(-c2ccccn2)cc1)NC(=O)[C@@H](NC(=O)OC)C(C)(C)C)C(C)(C)C [ATAZANAVIR] | > 95 | 9 | 83 | < 4 | 0.05 | 134 | 23 | 266 | 48 | 92 | 95 | 1.5 | 74 | Cmax [20]: 4200 nM; clearance [21]: 26.7 mL/min/kg; Ratio EC50 [13]: 90; Ratio EC50 [14]: 32; Tmax [22]: 30 min; Stability (Liver [23]): 83%; Vd [24]: 2 L/kg; Ratio EC50 [15]: 62; Ratio EC50 [16]: 16; Stability (Liver [25]): > 95%; AUC [26]: 15 µM·h; Ratio EC50 [17]: 180; bioavailability [27]: 102%; Ratio EC50 [18]: 50; Ratio EC50 [19]: 64; concentration at 12 h [28]: 50 nM |
| Cc1cccc(C)c1OCC(=O)N[C@@H](Cc1ccccc1)[C@@H](O)C[C@H](Cc1ccccc1)NC(=O)[C@H](C(C)C)N1CCCNC1=O [LOPINAVIR] |  | 8 |  | 8 |  | 411 | 657 | 807 | 251 | 214 | 66 | 3.7 | 212 | remaining at 5 µM [29]: 10%; remaining at 5 µM [30]: 16%; remaining at 5 µM [31]: 83%; remaining at 5 µM [32]: > 95%; remaining at 5 µM [33]: 83%; remaining at 5 µM [34]: > 95%; remaining at 5 µM [35]: > 95%; remaining at 5 µM [36]: > 95%; remaining at 5 µM [37]: 11% |
| CC(C)c1nc(CN(C)C(=O)N[C@H](C(=O)N[C@@H](Cc2ccccc2)C[C@H](O)[C@H](Cc2ccccc2)NC(=O)OCc2cncs2)C(C)C)cs1 [RITONAVIR] |  | 41 |  | 2 |  | > 3000 | > 3000 | > 3000 | > 3000 | 1730 | 1000 | 16 | > 3000 |  |

Reference: ChEMBL document CHEMBL1143257, “Structure-activity relationships of novel HIV-1 protease inhibitors containing the 3-amino-2-chlorobenzoyl-allophenylnorstatine structure” (Bioorg Med Chem, 2008)
